Test results as given in paper PMC11336813 (Heliyon, 2024).
Read-outs that look alike come from different tables or passages of the source.

Tests used:
[1] = Total PER plasma concentration by HPLC-MS/MS; format: in vivo, children with epilepsy
Free = format: in vivo, children with epilepsy
In short: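 Children aged 0–16 y on an unchanged oral PER dose for ≥4 weeks, dosed in the evening. Blood (2 mL, EDTA) drawn 8:00–10:00 a.m. next day, spun 1 610 ×g for 5 min, and plasma stored at −80 °C. Plasma (200 μL) ultrafiltered at 13 680 ×g for 20 min at 4 °C. Ultrafiltrate (40 μL) plus PER-D5 internal standard was methanol-precipitated, then run on C18 reversed-phase positive-mode MRM against a least-squares linear calibration.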

[2] = format: physicochemical; conditions: n = 5
plasma proteins = conditions: cited from earlier work
[3] = cited from earlier work
[4] = cited from earlier work; remark: listed apart in the source
CYP2C9 = conditions: human liver microsomes; cited from earlier work
CYP2C19 = conditions: human liver microsomes; cited from earlier work
CYP3A4 = conditions: human liver microsomes; cited from earlier work
[5] = 57 plasma samples, steady state
[6] = Group A: cotherapy enzyme inducers, n = 11
[7] = Group B: cotherapy not strong enzyme inducers/not inhibitors, n = 10
[8] = Group C: cotherapy enzyme inhibitors (VPA), n = 31
[9] = Group D: cotherapy enzyme inducers + VPA, n = 5
[10] = patient No. 25, PER 5 mg·d^−1 with VPA

## N#Cc1ccccc1-c1cc(-c2ccccn2)cn(-c2ccccc2)c1=O [PER, Perampanel]
[1]; [5]
  Total concentration, range: 90.17 to 1867.73 ng/mL
[1]; [6]
  Total PER concentration, mean ± SD: 311.32 ± 190.14 ng/mL
[1]; [7]
  Total PER concentration, mean ± SD: 490.97 ± 255.71 ng/mL
[1]; [8]
  Total PER concentration, mean ± SD: 745.60 ± 415.53 ng/mL
[1]; [9]
  Total PER concentration, mean ± SD: 780.14 ± 459.18 ng/mL
[1]; VPA cotherapy, n = 36
  Total PER concentration, mean ± SD: 750.40 ± 415.02 ng/mL
[1]; child No. 38, PER 2 mg·d^−1
  Total drug PER concentration: 289.24 ng/mL
[1]; not VPA cotherapy, n = 21
  Total PER concentration, mean ± SD: 396.87 ± 236.55 ng/mL
[1]; [10]
  Total drug PER concentration: 1158.38 ng/mL
Free; [5]
  Free concentration, range: 0.42 to 23.14 ng/mL
Free; 57 plasma samples, steady state, oral PER 2.00–8.00 mg·d^−1
  Free concentration, mean ± SD: 8.09 ± 5.85 ng/mL
Free; [6]
  Free PER concentration, mean ± SD: 4.80 ± 3.70 ng/mL
Free; [7]
  Free PER concentration, mean ± SD: 5.28 ± 5.57 ng/mL
Free; [8]
  Free PER concentration, mean ± SD: 9.84 ± 5.66 ng/mL
Free; [9]
  Free PER concentration, mean ± SD: 10.09 ± 7.54 ng/mL
Free; VPA cotherapy, n = 36
  Free PER concentration, mean ± SD: 9.87 ± 5.83 ng/mL
Free; child No. 38, PER 2 mg·d^−1
  Free drug PER concentration: 1.95 ng/mL
Free; not VPA cotherapy, n = 21
  Free PER concentration, mean ± SD: 5.03 ± 4.57 ng/mL
Free; [10]
  Free drug PER concentration: 17.71 ng/mL
[2]; nominal 1 ng·mL^−1
  Autosampler 5°C-8 h (x̄ ± s): 1.03 ± 0.05 ng/mL
  frozen at −20 °C for 15 days (x̄ ± s): 0.96 ± 0.09 ng/mL
  frozen at −20 °C for 30 days (x̄ ± s): 0.96 ± 0.08 ng/mL
  frozen at −80 °C for 45 days (x̄ ± s): 0.97 ± 0.02 ng/mL
  frozen at −80 °C for 60 days (x̄ ± s): 0.95 ± 0.07 ng/mL
[2]; nominal 1 ng·mL^−1, room temperature (about 25 °C) 4 h
  Short-term 4 h (x̄ ± s): 1.01 ± 0.09 ng/mL
[2]; nominal 1 ng·mL^−1, three freeze–thaw cycles (−20 °C/room temperature)
  Freeze-thaw Stability (x̄ ± s): 1.02 ± 0.05 ng/mL
[2]; nominal 10 ng·mL^−1
  Autosampler 5°C-8 h (x̄ ± s): 9.99 ± 0.37 ng/mL
  frozen at −20 °C for 15 days (x̄ ± s): 9.99 ± 0.22 ng/mL
  frozen at −20 °C for 30 days (x̄ ± s): 9.79 ± 0.21 ng/mL
  frozen at −80 °C for 45 days (x̄ ± s): 10.03 ± 0.38 ng/mL
  frozen at −80 °C for 60 days (x̄ ± s): 10.85 ± 0.38 ng/mL
[2]; nominal 10 ng·mL^−1, room temperature 4 h
  Short-term 4 h (x̄ ± s): 9.94 ± 0.42 ng/mL
[2]; nominal 10 ng·mL^−1, three freeze–thaw cycles
  Freeze-thaw Stability (x̄ ± s): 9.99 ± 0.08 ng/mL
[2]; nominal 40 ng·mL^−1
  Autosampler 5°C-8 h (x̄ ± s): 37.53 ± 1.46 ng/mL
  frozen at −20 °C for 15 days (x̄ ± s): 39.06 ± 1.06 ng/mL
  frozen at −20 °C for 30 days (x̄ ± s): 38.87 ± 1.52 ng/mL
  frozen at −80 °C for 45 days (x̄ ± s): 43.90 ± 1.23 ng/mL
  frozen at −80 °C for 60 days (x̄ ± s): 43.64 ± 1.27 ng/mL
[2]; nominal 40 ng·mL^−1, room temperature 4 h
  Short-term 4 h (x̄ ± s): 38.09 ± 1.40 ng/mL
[2]; nominal 40 ng·mL^−1, three freeze–thaw cycles
  Freeze-thaw Stability (x̄ ± s): 37.39 ± 0.53 ng/mL
[2]; nominal 120 ng·mL^−1
  Autosampler 5°C-8 h (x̄ ± s): 113.16 ± 0.76 ng/mL
  frozen at −20 °C for 15 days (x̄ ± s): 121.27 ± 3.40 ng/mL
  frozen at −20 °C for 30 days (x̄ ± s): 119.85 ± 2.22 ng/mL
  frozen at −80 °C for 45 days (x̄ ± s): 130.97 ± 2.18 ng/mL
  frozen at −80 °C for 60 days (x̄ ± s): 132.67 ± 1.39 ng/mL
[2]; nominal 120 ng·mL^−1, room temperature 4 h
  Short-term 4 h (x̄ ± s): 111.97 ± 2.47 ng/mL
[2]; nominal 120 ng·mL^−1, three freeze–thaw cycles
  Freeze-thaw Stability (x̄ ± s): 115.95 ± 6.88 ng/mL
Plasma proteins; after oral administration
  Bound to plasma proteins: 95%
Plasma proteins
  Free PER available to exert pharmacological effects: 5%
[3]
  Plasma half-life: approximately 105 h
[3]; with OXC
  Decrease of mean PER AUC values: 50%
[3]; with drugs that induce liver CYP3A4/5
  Decrease in blood concentration: 2–3 fold
[3]; with enzyme-induced AEDs (OXC, CBZ, PHB)
  Decrease in PER plasma concentrations: 2–3 fold
[4]
  Reference range of blood (total) PER concentration: 86 to 1000 ng/mL

## CCCC(CCC)C(=O)O [VPA, valproic acid]
CYP2C9
  Inhibition of CYP2C9 activity: potent inhibition
CYP2C19
  Inhibitory effect on CYP2C19: minor inhibitory effects
CYP3A4
  Inhibitory effect on CYP3A4: minor inhibitory effects
